Measured values: ChEMBL document CHEMBL1811844, “Design, synthesis, and biological evaluation of triazolo-pyrimidine derivatives as novel inhibitors of hepatitis B virus surface antigen (HBsAg) secretion” (J Med Chem, 2011)

Columns and labels:
Assay type in all cases: organism-based
[1] = test system: Mus musculus; assay: Toxicity in HBV infected transgenic 1.3.32 mouse assessed as change in serum glucose level at 7.9 to 25 mg/kg, po qd for 14 days; set-up: dose 7.9-25 mg/kg, route oral; conditions: in vivo, 336 h
Outline: (§1)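 HBV-transgenic mice (strain 1.3.32), 10 per group, randomised; oral gavage once daily for 14 days at 25 or 7.9 mg/kg in NMP:Solutol HS15/saline vehicle; vehicle-only group. Weighed before the first dose and after 3 days; observed one hour after each dose. Tail-vein blood taken before dosing, at day 7 and at day 14 necropsy, each 3 h post-dose, for serum chemistry.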

[2] = test system: Mus musculus; assay: Toxicity in HBV infected transgenic 1.3.32 mouse assessed as weight loss at 7.9 to 25 mg/kg, po qd for 14 days; set-up: dose 7.9-25 mg/kg, route oral; conditions: in vivo, 336 h; outline: as §1
[3] = test system: Mus musculus; assay: Acute toxicity in CL57BL/6 mouse assessed as mortality at 25 mg/kg, iv administered as single dose after 24 hrs; set-up: dose 25 mg/kg, route intravenous; conditions: in vivo
Outline: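 Female C57BL/6 mice, four per group, randomised; single tail-vein bolus in NMP:Solutol HS15 (1:1) diluted with saline to 2 mg/mL, injected within 10 min of preparation; vehicle-only group. Close observation for the first hour; sacrifice and necropsy at 24 h. Whole-blood complete blood counts and serum chemistry, including total bilirubin and total protein, were measured.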

Measured: Activity

Fc1cccc(Cl)c1C1CC(c2ccc(Cl)cc2)Nc2ncnn21 (racemic)
Non-toxic: [1] | [2] | [3]
